According to ChEMBL document CHEMBL1131126, “Naamidine A is an antagonist of the epidermal growth factor receptor and an in vivo active antitumor agent” (J Med Chem, 1998):

Legend:
Assay type in all cases: functional
A-431 [1] = experiment: In vivo inhibitory activity against A431 tumor implanted in athymic mice at 50 mg/kg […]; conditions: Mus musculus
Summary of the method: (§1)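 A431 squamous carcinoma cells (EGF receptor-overexpressing) implanted under the kidney capsule of athymic mice, N = 6 per group. Dosed once daily for 5 days starting the day after implantation. Tumor size assessed 7 days after implantation; result given as % inhibition of tumor growth, with deaths counted per group.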

A-431 [2] = experiment: In vivo inhibitory activity against A431 tumor implanted in athymic mice at 25 mg/kg […]; conditions: Mus musculus; summary of the method: as §1
Mus musculus = species on record: Mus musculus; experiment: Selectivity for EGF over insulin receptors
Summary of the method: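 Ratio of insulin-stimulated IC50 to EGF-stimulated IC50, both from [3H]thymidine incorporation in EGF receptor-transfected NIH3T3 cells (1 h preincubation, 16 h mitogen stimulation, 1-h label).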

A-431 [3] = experiment: In vivo inhibitory activity against A431 tumor implanted in athymic mice at 3.13 mg/kg […]; conditions: Mus musculus; summary of the method: as §1
A-431 [4] = experiment: In vivo inhibitory activity against A431 tumor implanted in athymic mice at 12.5 mg/kg […]; conditions: Mus musculus; summary of the method: as §1

Selectivity (Mus musculus)	Compound	inhibition in vivo at 50 mg/kg (A-431 [1]) [%]	inhibition in vivo at 25 mg/kg (A-431 [2]) [%]	inhibition in vivo at 3.13 mg/kg (A-431 [3]) [%]	inhibition in vivo at 12.5 mg/kg (A-431 [4]) [%]
0.18	COc1ccc(Cc2cn(Cc3ccc(OC)cc3)c(NC3=NC(=O)N(C)C3=O)n2)cc1	–	–	–	–
0.43	COc1ccc(Cc2cn(Cc3ccc(O)cc3)c(NC3=NC(=O)N(C)C3=O)n2)cc1	–	–	–	–

Compound	Selectivity (Mus musculus)	inhibition in vivo at 50 mg/kg (A-431 [1]) [%]	inhibition in vivo at 25 mg/kg (A-431 [2]) [%]	inhibition in vivo at 3.13 mg/kg (A-431 [3]) [%]	inhibition in vivo at 12.5 mg/kg (A-431 [4]) [%]
COc1ccc(Cc2nc(NC3=NC(=O)N(C)C3=O)n(C)c2Cc2ccc(O)cc2)cc1	21	96.4	87.4	35	52
